# From the RNAGym collection of RNA variant scans (doi:10.1126/science.aae0568)
# Fewer inactive variants are shown than the library holds.
# B1: tRNA (parent)
# chain: GUUCCGUUGGCGUAAUGGUAACGCGUCUCCCUCCUAAGGAGAAGACUGCGGGUUCGAGUCCCGUACGGAACG
# Variants of: B1
# Experiment: yeast fitness relative to wild type (ratio to wild type); higher = fitter; tRNA-Arg(CCU), competitive growth, 37 C, YPD
# Outline: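 Variants of the tRNA-Arg(CCU) gene were chemically synthesised with a 3% per-site mutation rate across 69 sites and placed at the native genomic locus in Saccharomyces cerevisiae. Six parallel replicates of the pooled strains were competed in YPD at 37°C for 24 hours, and gene amplicons from the start and end populations were read by 100-nucleotide paired-end sequencing. Darwinian fitness relative to wild type was derived from changes in genotype frequencies. Genotypes required ≥ 100 starting reads, and estimates < 0.5 were set to 0.5.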
row,Variant,yeast fitness
1,A37U G41C,0.68
2,A37G G44A A69U,0.525
3,G38A C62U A69C,0.717
4,A37G C55A G67A,≤ 0.5
5,A37G C49G C55U G56C G68A,≤ 0.5
6,A37G C55G U64C,0.633
7,G38A U47A C55G,0.658
8,A37G C49U,0.819
9,A37U G44A A57C C61G,0.625
10,G38A A43G A70C,0.584
11,G38C A40C,1.02
12,A37G U59G,0.75
13,A37U A45U A65G,≤ 0.5
14,A37G A69C,0.97
15,A37U C49A C66U,≤ 0.5
16,A37G C61U,0.785
17,A37G C46G G56A,0.624
18,A37U C55U A65U,≤ 0.5
19,G38A A40U G50C C60G G67A A70C,≤ 0.5
20,G38A U59G,0.705
21,A37G G44A A65C,0.561
22,G38A C55U,0.849
23,G38A C55G,0.564
24,A37G A65G,0.695

row,Variant,yeast fitness
1,A37G A65U,0.598
2,A37U C49U U64C,0.545
3,G38A A43G C46U C49U,0.611
4,A37U G48C,0.674
5,G38A A43U G56A G63A,≤ 0.5
6,A37G U54C,0.674
7,A37G U54A,≤ 0.5
8,G38C A70G,0.756
9,G38A A43G,0.607
10,G38A C62G A70U,≤ 0.5
11,A37G G52C A70U,0.552
12,G38A C46A G50A U53C,0.596
13,G38A G56A A70U,0.7
14,G38C A42G A70C,≤ 0.5
15,G38A C62G,0.648
16,G38A C62A,0.742
17,A37G U54C A65U,≤ 0.5
18,A37G A70U,0.741
19,A37U A42C A69C,≤ 0.5
20,A37G C60U A70U,≤ 0.5
21,A37G A57G U64C,≤ 0.5
22,A37G U47C,0.744
23,A37U C60U C62G U64A A69U,≤ 0.5
24,A37U G38C G63A,≤ 0.5

row,Variant,yeast fitness
1,G38A G68A,0.718
2,G38A G68C,0.823
3,A37G U53C,0.553
4,A37G U53G,≤ 0.5
5,G38C A45U,0.599
6,A37U A40U,0.72
7,A37U A40C,0.776
8,A37G G39A A45C,0.635
9,A37U A65G,0.651
10,A37G G44A C66U,0.731
11,A37G G67C,0.79
12,A37G G50A,0.842
13,A37U C62A,0.523
14,A37G C62A,0.582
15,A37U A57G,0.648
16,A37U A57C,0.578
17,A37U C46A,0.816
18,A37G A43U A65C,0.627
19,A37G A57G,0.87
20,A37G A57U,0.55
21,G38C C55A,0.508
22,A37U G56C,0.528
23,A37U C61U,0.771
24,G38C A45C A57C A70U,≤ 0.5

row,Variant,yeast fitness
1,A37U G52A U54C G56C A57G,≤ 0.5
2,G38A C61A,0.646
3,A37U A45U G68U,≤ 0.5
4,G38A C60U,0.831
5,A37U G68C,0.837
6,G38A U54A A57C,0.551
7,A37U U59G C60U,≤ 0.5
8,G38C A42G A43G,≤ 0.5
9,G38A G58C,1
10,G38A A40U,0.747
11,G38C A45U G63C C66G,≤ 0.5
12,G38C C60A A70G,0.582
13,A37U G52A,0.534
14,A37U C49U,0.68
15,G38A G41C,0.659
16,G38A G67A,0.881
17,A37U A65G C66A,≤ 0.5
18,A37G A42U C62A A65C,≤ 0.5
19,G38A C55A G68A,≤ 0.5
20,G38A U54C,0.72
21,A37U A40C G51C C66A,≤ 0.5
22,G38A U47A C55G C61U,0.718
23,A37G A43G,0.734
24,A37G G56C A69C,≤ 0.5

row,Variant,yeast fitness
1,A37U G38C C61U,≤ 0.5
2,A37G C55U,0.519
3,A37U G38C A65C,≤ 0.5
4,A37U U53G C55G C62A,0.744
5,G38A C61A A65U,≤ 0.5
6,G38A C49U G51C,≤ 0.5
7,A37U C66U,0.627
8,A37U A42U A65C,≤ 0.5
9,G38A C46A A57G,0.769
10,A37U G44A C66U,0.535
11,A37U G39C G48A U53G,≤ 0.5
12,A37G C55U G63A,≤ 0.5
13,A37G A42U G48C C49U A65G,≤ 0.5
14,A37G U47G G52A,≤ 0.5
15,G38C A45U U54A C61U,≤ 0.5
16,G38C C60G,0.567
17,G38C C60U,0.571
18,A37G A42C A65U A69C,≤ 0.5
19,A37G G51C A70U,≤ 0.5
20,G38A A40U A65G,≤ 0.5
21,A37G C46U C62G,0.533
22,A37G G39A C46G U53C C62U A69C,≤ 0.5
23,A37U G63C,0.591
24,G38A A40C G56A C66U A70C,≤ 0.5

row,Variant,yeast fitness
1,G38A U59G A69G,≤ 0.5
2,A37G G48C C49U C60A A65U,≤ 0.5
3,A37G U47A C60A,≤ 0.5
4,G38C C49U U54A A65C,≤ 0.5
5,G38C A42C A65C,≤ 0.5
6,A37U A45U,0.64
7,A37G G48A,0.768
8,A37G G44A,0.73
9,A37G G44C,0.809
10,G38C A69U A70C,0.557
11,G38A A43U U54A,≤ 0.5
12,A37U A42C,0.698
13,A37U A42G,0.588
14,G38C A65U C66U,0.657
15,A37U U47C,0.667
16,A37U U47A,0.796
17,G38A G44C U47G,≤ 0.5
18,G38C C46A U59C G68A,≤ 0.5
19,G38A A65C,0.707
20,G38A A45C,0.818
21,A37U A57U A65C G68A,0.561
22,G38C C46G G51C A57C C61U,≤ 0.5
23,G38A A65U G68U,0.665
24,A37G G39A C62U G63A,≤ 0.5

row,Variant,yeast fitness
1,G38C C49G,0.743
2,A37U G50A A69U,0.805
3,A37G C49A G56A,0.607
4,A37G G41A G50A,≤ 0.5
5,G38C A40U C61G,≤ 0.5
6,A37G G44A U64G,≤ 0.5
7,G38A C46U,0.798
8,G38A C46A,0.993
9,A37U G41C C46G,≤ 0.5
10,A37U U47A G52U,≤ 0.5
11,G38A A40C U53C,0.538
12,A37U G48C A70U,0.547
13,A37U A42C G48C A70U,≤ 0.5
14,A37G C66A,0.63
15,A37G G39A,0.638
16,A37U A45C C46A,0.598
17,A37U C61A G67C,0.507
18,A37U G48A C61U,0.531
19,G38C C46G C49G G51C C61U,0.593
20,A37U G38C,0.557
21,G38C A65U,0.723
22,G38C A65C,0.578
23,A37G A42G C49A,≤ 0.5
